# Experimental data: ChEMBL document CHEMBL1141780, “Diterpenoid, steroid, and triterpenoid agonists of liver X receptors from diversified terrestrial plants and marine sources” (J Nat Prod, 2005)
# Activity calls are given as the source filed them. The calls are words filed in the database; no cut-off is given here.
# Columns and labels:
# [1] = target: T1, Oxysterols receptor LXR-alpha (Homo sapiens, UniProt Q13133); test: Agonist activity at human recombinant LXRalpha expressed in Escherichia coli BL21 cells assessed as association of recombinant SRC1 to LXRalpha ligand binding domain by HTRF assay
# T1 sequence (Q13133 whole entry): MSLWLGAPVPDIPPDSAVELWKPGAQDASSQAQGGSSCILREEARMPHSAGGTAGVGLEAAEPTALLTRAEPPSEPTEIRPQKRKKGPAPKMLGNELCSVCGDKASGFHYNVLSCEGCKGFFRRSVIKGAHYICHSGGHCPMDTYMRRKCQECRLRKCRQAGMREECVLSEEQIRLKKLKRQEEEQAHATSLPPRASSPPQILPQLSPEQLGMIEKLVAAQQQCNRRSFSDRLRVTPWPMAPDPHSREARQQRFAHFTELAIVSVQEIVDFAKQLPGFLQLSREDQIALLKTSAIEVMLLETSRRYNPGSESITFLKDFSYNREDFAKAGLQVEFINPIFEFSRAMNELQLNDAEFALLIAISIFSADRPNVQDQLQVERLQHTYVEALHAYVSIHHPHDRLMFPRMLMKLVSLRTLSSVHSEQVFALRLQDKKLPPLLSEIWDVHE
# [2] = target: T2, Oxysterols receptor LXR-beta (Homo sapiens) (UniProt P55055); conditions: BL21
# T2 sequence (whole entry): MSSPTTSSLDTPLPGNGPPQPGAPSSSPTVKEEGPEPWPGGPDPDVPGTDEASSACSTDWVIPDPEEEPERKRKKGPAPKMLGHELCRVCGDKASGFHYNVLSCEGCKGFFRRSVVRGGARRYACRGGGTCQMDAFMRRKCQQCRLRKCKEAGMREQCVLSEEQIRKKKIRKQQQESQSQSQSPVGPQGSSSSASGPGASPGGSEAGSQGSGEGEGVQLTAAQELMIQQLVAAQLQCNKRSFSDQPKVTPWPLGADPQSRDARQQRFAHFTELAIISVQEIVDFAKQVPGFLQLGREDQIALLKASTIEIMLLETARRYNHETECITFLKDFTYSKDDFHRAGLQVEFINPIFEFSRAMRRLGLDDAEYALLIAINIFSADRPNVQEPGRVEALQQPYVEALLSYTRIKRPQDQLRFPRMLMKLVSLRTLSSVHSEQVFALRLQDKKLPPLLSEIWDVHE
# [3] = target: T3, Oxysterols receptor LXR-beta (Homo sapiens, UniProt P55055); test: Agonist activity at human recombinant LXRbeta expressed in Escherichia coli BL21 cells assessed as association of recombinant SRC1 to LXRbeta ligand binding domain by HTRF assay
# T3 sequence (P55055 whole entry): T2 sequence (whole entry)
# [4] = target: Liver X receptor (LXR alpha AND LXR beta) (Homo sapiens) (UniProt Q13133+P55055); test: Selectivity of human recombinant LXRalpha over human recombinant LXRbeta; type: protein assay
# [5] = target: T4, Oxysterols receptor LXR-alpha (Homo sapiens) (UniProt Q13133); test: Activity of human recombinant LXRalpha ligand binding domain-mediated transcriptional activity in human HEK293 cells with Gal4 reporter plasmid at 30 uM by luciferase reporter assay; type: cell-based
# T4 sequence (whole entry): T1 sequence (Q13133 whole entry)
# How it was run: (§1)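 Cell-based transactivation in HEK-293 cells with chimeric constructs: yeast Gal4 DNA-binding domain fused to the hinge region and LBD of LXRα or LXRβ. Agonist activity is read as fold induction over DMSO control.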
# [6] = target: T2, Oxysterols receptor LXR-beta (Homo sapiens); test: Activity of human recombinant LXRbeta ligand binding domain-mediated transcriptional activity in human HEK293 cells with Gal4 reporter plasmid at 30 uM by luciferase reporter assay; type: cell-based; how it was run: as §1
# [7] = target: T4, Oxysterols receptor LXR-alpha (Homo sapiens); test: Activity of human recombinant LXRalpha ligand binding domain-mediated transcriptional activity in human HEK293 cells with Gal4 reporter plasmid by luciferase reporter assay; type: cell-based; how it was run: as §1
# [8] = target: T2, Oxysterols receptor LXR-beta (Homo sapiens); test: Activity of human recombinant LXRbeta ligand binding domain-mediated transcriptional activity in human HEK293 cells with Gal4 reporter plasmid by luciferase reporter assay; type: cell-based; how it was run: as §1
# [9] = target: T2, Oxysterols receptor LXR-beta (Homo sapiens); test: Agonist activity at human recombinant LXRbeta expressed in Escherichia coli BL21 cells assessed as association of recombinant SRC1 to LXRbeta ligand binding domain at 10 uM by HTRF assay
# [10] = target: T2, Oxysterols receptor LXR-beta (Homo sapiens); test: Activity of human recombinant LXRbeta ligand binding domain-mediated transcriptional activity in human HEK293 cells with Gal4 reporter plasmid at 100 uM by luciferase reporter assay; type: cell-based; how it was run: as §1
# [11] = target: T4, Oxysterols receptor LXR-alpha (Homo sapiens); test: Activity of human recombinant LXRalpha ligand binding domain-mediated transcriptional activity in human HEK293 cells with Gal4 reporter plasmid at 100 uM by luciferase reporter assay; type: cell-based; how it was run: as §1
# [12] = target: T4, Oxysterols receptor LXR-alpha (Homo sapiens); test: Activity of human recombinant LXRalpha ligand binding domain-mediated transcriptional activity in human HEK293 cells with Gal4 reporter plasmid at 2.2 uM by luciferase reporter assay; type: cell-based; how it was run: as §1
# [13] = target: T2, Oxysterols receptor LXR-beta (Homo sapiens); test: Displacement of [3H2]F3-methyl AA from human recombinant LXRbeta expressed in Escherichia coli BL21 cells at 100 uM
# [14] = target: T4, Oxysterols receptor LXR-alpha (Homo sapiens); test: Displacement of [3H2]F3-methyl AA from human recombinant LXRalpha expressed in Escherichia coli BL21 cells at 100 uM
SMILES,EC50 [1],LC50 [2],EC50 [3],further results
C[C@]1(C(=O)O)CCC[C@]2(C)c3cc(O)ccc3CC[C@@H]12 [PODOCARIC ACID],> 50000 nM,> 50000 nM,> 50000 nM,
CC(C)[C@H](C)[C@@]1(C)C[C@@H]1[C@@H](C)[C@H]1CC[C@H]2[C@@H]3CC=C4C[C@@H](O)CC[C@]4(C)[C@@]3(O)[C@H](O)C[C@]12C,450 nM,50000 nM,,fold change (FC) [4]: 40; fold change (FC) [5]: 10.1; Activity [6]: inactive
C/C(=C\CC[C@@H](C)[C@H]1CC[C@@]2(C)[C@@H]3CC=C4[C@@H](CC[C@@H](O)C4(C)C)[C@]3(C)CC[C@]12C)C(=O)O [ROSACEA ACID B],> 50000 nM,390 nM,> 50000 nM,
CCCc1c(OCCCSc2ccc(CC(=O)O)cc2Cl)ccc2c(C(F)(F)F)noc12,,25 nM,,fold change (FC) [7]: 20; fold change (FC) [8]: 35
CC(=O)Oc1ccc2c(c1)[C@@]1(C)CCC[C@](C)(C(=O)OC(=O)[C@@]3(C)CCC[C@]4(C)c5cc(OC(C)=O)ccc5CC[C@@H]34)[C@@H]1CC2 [ACETYL PODOCARPIC ACID ANHYDRIDE],1 nM,1 nM,< 3 nM,fold change (FC) [7]: 50; fold change (FC) [8]: 85
CC(C)[C@H](C)[C@@]1(C)C[C@@H]1[C@@H](C)[C@H]1CC[C@H]2[C@@H]3C[C@@H](O)[C@@]4(O)C[C@@H](O)CC[C@]4(C)[C@@]3(O)[C@H](O)C[C@]12C,50 nM,200 nM,,Activity [9]: inactive
C=C[C@@]1(C)CC=C2[C@@H](CC[C@@H]3[C@](C)(C(=O)O)CCC[C@@]23C)C1,180 nM,1490 nM,> 50000 nM,fold change (FC) [10]: 5.6; fold change (FC) [11]: 15.9
C=C[C@@]1(C)CC=C2[C@@H](CC[C@@H]3[C@](C)(C(=O)NCC45CC6CC(CC(C6)C4)C5)CCC[C@@]23C)C1,> 50000 nM,> 50000 nM,> 50000 nM,
C=C(CC[C@@H](C)[C@H]1CC[C@H]2[C@@H]3[C@@H](O)[C@@H](O)[C@@]4(O)C[C@@H](O)CC[C@]4(C)[C@H]3CC[C@]12C)C(C)C,170 nM,,,Activity [9]: inactive
CC(C)=CCC[C@@H](C)[C@H]1C[C@H](O)[C@@]2(C)C3=CC[C@H]4C(C)(C)[C@@H](O)CC[C@]4(C)C3=CC[C@]12C,30 nM,> 15000 nM,> 50000 nM,fold change (FC) [12]: 8
CC(C)CCC[C@@H](C)[C@H]1CC[C@H]2C3=CC(=O)[C@H]4C[C@@H](O)CC[C@]4(C)[C@@]3(O)CC[C@]12C [VIPERIDONE],> 15000 nM,,,
C=C[C@@]1(C)CC=C2[C@@H](CC[C@@H]3[C@](C)(CO)CCC[C@@]23C)C1,390 nM,730 nM,> 50000 nM,
CC(C)CC[C@@H](O)[C@@H](C)[C@H]1CC[C@H]2[C@@H]3CC=C4C[C@@H](O)CC[C@]4(C)[C@H]3CC[C@]12C [22(R)-HYDROXYCHOLESTEROL],> 15000 nM,,> 15000 nM,Activity [13]: 60%; Activity [14]: 70%; fold change (FC) [7]: 4; fold change (FC) [8]: 8
C=C(C)[C@@H]1CC[C@]2(C(=O)O)CC[C@]3(C)[C@H](CC[C@@H]4[C@@]5(C)CC[C@H](O)C(C)(C)[C@@H]5CC[C@]43C)[C@@H]12 [BETULINIC ACID],> 50000 nM,> 25000 nM,> 50000 nM,
